Results reported in ChEMBL document CHEMBL5649170, “Sustained microglial depletion with CSF1R inhibitor impairs parenchymal plaque development in an Alzheimer's disease model” (Nat Commun, 2019).
Active and inactive are the calls of the source. No cut-off for these calls is given here.

Experiments:
[1] = target: T1, Macrophage colony-stimulating factor 1 receptor (Mus musculus) (UniProt P09581); assay: In vivo inhibition of CSF1R in 5XFAD mouse assessed as reduction in plaque pathology in […] cortex at 600 ppm administered as rodent chow starting from 1.5 months and measured after 5 months by immunolabeling based confocal microscopic analysis; details: route po, time 3.5 months
T1 sequence (whole entry): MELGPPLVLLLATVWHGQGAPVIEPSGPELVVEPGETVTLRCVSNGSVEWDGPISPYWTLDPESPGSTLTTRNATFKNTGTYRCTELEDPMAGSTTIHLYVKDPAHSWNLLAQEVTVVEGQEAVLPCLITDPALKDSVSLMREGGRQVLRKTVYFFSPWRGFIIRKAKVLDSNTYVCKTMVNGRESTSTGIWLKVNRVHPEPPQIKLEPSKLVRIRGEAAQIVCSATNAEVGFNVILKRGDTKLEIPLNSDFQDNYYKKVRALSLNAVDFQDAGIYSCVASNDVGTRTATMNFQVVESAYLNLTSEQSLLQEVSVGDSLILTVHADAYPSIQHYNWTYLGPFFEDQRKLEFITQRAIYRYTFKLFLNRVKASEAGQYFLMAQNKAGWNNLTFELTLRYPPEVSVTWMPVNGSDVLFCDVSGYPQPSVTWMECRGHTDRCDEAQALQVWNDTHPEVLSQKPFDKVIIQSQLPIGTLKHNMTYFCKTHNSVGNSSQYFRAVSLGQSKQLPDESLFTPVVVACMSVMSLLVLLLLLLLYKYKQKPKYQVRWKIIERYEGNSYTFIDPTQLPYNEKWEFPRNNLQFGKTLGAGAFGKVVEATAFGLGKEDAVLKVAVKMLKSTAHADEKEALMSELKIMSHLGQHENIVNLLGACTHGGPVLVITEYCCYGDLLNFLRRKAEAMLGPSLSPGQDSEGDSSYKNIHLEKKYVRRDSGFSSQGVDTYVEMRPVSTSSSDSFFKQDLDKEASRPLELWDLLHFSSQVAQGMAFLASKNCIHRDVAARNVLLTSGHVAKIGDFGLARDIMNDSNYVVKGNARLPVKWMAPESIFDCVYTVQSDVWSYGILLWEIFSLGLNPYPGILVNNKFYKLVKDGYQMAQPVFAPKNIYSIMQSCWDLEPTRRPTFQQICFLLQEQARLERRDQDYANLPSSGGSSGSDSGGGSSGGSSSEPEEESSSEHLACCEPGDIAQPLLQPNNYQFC

[2] = target: Cyclin-dependent kinase 5/CDK5 activator 1 (Homo sapiens, UniProt Q00535); assay: Inhibition of CDK5_p25 (unknown origin); assay type: protein-complex assay
[3] = target: Casein kinase I isoform alpha (Homo sapiens, UniProt P48729); assay: Inhibition of CSNK1A1 (unknown origin)
Ephrin type-A receptor 5 = Ephrin type-A receptor 5 (Homo sapiens, UniProt P54756); assay: Inhibition of EPHA5 (unknown origin)
[4] = target: Serine/threonine-protein kinase MARK1 (Homo sapiens, UniProt Q9P0L2); assay: Inhibition of MARK1 (unknown origin)
[5] = target: Serine/threonine-protein kinase PLK3 (Homo sapiens, UniProt Q9H4B4); assay: Inhibition of PLK3 (unknown origin)
[6] = target: Serine/threonine-protein kinase Sgk1 (Homo sapiens, UniProt O00141); assay: Inhibition of SGK (unknown origin)
[7] = target: Tyrosine-protein kinase receptor TYRO3 (Homo sapiens, UniProt Q06418); assay: Inhibition of TYRO3 (unknown origin)
[8] = AUC (0 to infinity) in male rat at 1.13 mg/kg, iv administered as single dose; assay type: ADME, organism-based; details: in vivo
[9] = Half-life in mouse at 1.92 mg/kg, iv administered as single dose; assay type: ADME, organism-based; details: in vivo
Mus musculus [10] = assay: Antialzheimer activity in 5XFAD mouse assessed as amyloidbeta38 level in detergent soluble cortex fraction measured per microgram protein at 1200 ppm administered as rodent chow starting from 1.5 months and measured after 7 months by ELISA (reference value: 0 to 0.014 pg); assay type: functional; details: route po, time 5.5 months, 4015 h
Procedure, shortened: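 PLX5622 at 1200 ppm in chow given to 5xFAD mice from 1.5 months to 4 or 7 months of age; cortex and thalamus homogenized in TPER (detergent-soluble), pellets re-homogenized in 70% formic acid and spun 100,000 g, 1 h, 4 °C (insoluble); protein by Bradford/Lowry; Aβ species measured by Meso Scale electrochemiluminescence immunoassay, normalized to protein; n = 7–8 per group at 7 months.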

[11] = target: T1, Macrophage colony-stimulating factor 1 receptor (Mus musculus); assay: In vivo inhibition of CSF1R in wildtype mouse assessed as iron reactivity by measuring hemosiderin intensity of prussian blue staining in thalamus at 1200 ppm administered as rodent chow starting from 1.5 months and measured after 4 months by confocal microscopic analysis (reference value: 0.1 to 2.451 a.u.); assay type: functional; details: route po, time 2.5 months
Procedure, shortened: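 Wild-type or 5xFAD mice fed PLX5622 (1200 ppm) in AIN-76A chow from 1.5 months of age, examined in 4- and 7-month-old cohorts. Brain sections stained with a Prussian blue kit per kit instructions to detect iron deposits (microbleeds).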

Mus musculus [12] = assay: Antialzheimer activity in 5XFAD mouse assessed as number of Iba1 positive cells per FOV in subiculum at 1200 ppm administered as rodent chow starting from 1.5 months and measured after 7 months by immunolabeling based confocal microscopic analysis (reference value: 1284 to 1582); assay type: functional; details: route po, time 5.5 months, 4015 h
Mus musculus [13] = assay: Antialzheimer activity in 5XFAD mouse assessed as ApoE immunoreactivity by measuring ApoE intensity of plaque core in cortex at 1200 ppm administered as rodent chow starting from 1.5 months and measured after 7 months by immunolabeling based confocal microscopic analysis (reference value: 13.88 to 87.23 a.u.); assay type: functional; details: route po, time 5.5 months, 4015 h
[14] = Effect on Cx3cr1 gene expression in 5XFAD mouse hippocampus at 1200 ppm administered as rodent chow starting from 1.5 months and measured after 7 months by RNA-Seq analysis (reference value: 17.752 to 23.676 RPKM); assay type: functional; details: route po, time 5.5 months, 4015 h
[15] = Effect on Spi1 gene expression in wild type mouse hippocampus at 1200 ppm administered as rodent chow starting from 1.5 months and measured after 7 months by RNA-Seq analysis (reference value: 1.111 to 1.682 RPKM); assay type: functional; details: route po, time 5.5 months, 4015 h
[16] = Effect on Clec7a gene expression in 5XFAD mouse hippocampus at 1200 ppm administered as rodent chow starting from 1.5 months and measured after 7 months by RNA-Seq analysis (reference value: 4.246 to 7.511 RPKM); assay type: functional; details: route po, time 5.5 months, 4015 h
Procedure, shortened: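 WT and 5xFAD mice were treated with 1200 ppm PLX5622 chow or control chow from 1.5 to 7 months of age. Brains were microdissected into cortex, hippocampus and thalamus, and RNA was extracted from tissue powder. Whole-transcriptome RNA-Seq libraries were sequenced, with n = 4 per group per region (48 samples).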

[17] = Effect on Itgax gene expression in wild type mouse hippocampus at 1200 ppm administered as rodent chow starting from 1.5 months and measured after 7 months by RNA-Seq analysis (reference value: 0.057 to 0.109 RPKM); assay type: functional; details: route po, time 5.5 months, 4015 h
[18] = Effect on Itgax gene expression in 5XFAD mouse hippocampus at 1200 ppm administered as rodent chow starting from 1.5 months and measured after 7 months by RNA-Seq analysis (reference value: 2.202 to 4.490 RPKM); assay type: functional; details: route po, time 5.5 months, 4015 h

Serine/threonine-protein kinase MARK1, sequence (Q9P0L2 whole entry): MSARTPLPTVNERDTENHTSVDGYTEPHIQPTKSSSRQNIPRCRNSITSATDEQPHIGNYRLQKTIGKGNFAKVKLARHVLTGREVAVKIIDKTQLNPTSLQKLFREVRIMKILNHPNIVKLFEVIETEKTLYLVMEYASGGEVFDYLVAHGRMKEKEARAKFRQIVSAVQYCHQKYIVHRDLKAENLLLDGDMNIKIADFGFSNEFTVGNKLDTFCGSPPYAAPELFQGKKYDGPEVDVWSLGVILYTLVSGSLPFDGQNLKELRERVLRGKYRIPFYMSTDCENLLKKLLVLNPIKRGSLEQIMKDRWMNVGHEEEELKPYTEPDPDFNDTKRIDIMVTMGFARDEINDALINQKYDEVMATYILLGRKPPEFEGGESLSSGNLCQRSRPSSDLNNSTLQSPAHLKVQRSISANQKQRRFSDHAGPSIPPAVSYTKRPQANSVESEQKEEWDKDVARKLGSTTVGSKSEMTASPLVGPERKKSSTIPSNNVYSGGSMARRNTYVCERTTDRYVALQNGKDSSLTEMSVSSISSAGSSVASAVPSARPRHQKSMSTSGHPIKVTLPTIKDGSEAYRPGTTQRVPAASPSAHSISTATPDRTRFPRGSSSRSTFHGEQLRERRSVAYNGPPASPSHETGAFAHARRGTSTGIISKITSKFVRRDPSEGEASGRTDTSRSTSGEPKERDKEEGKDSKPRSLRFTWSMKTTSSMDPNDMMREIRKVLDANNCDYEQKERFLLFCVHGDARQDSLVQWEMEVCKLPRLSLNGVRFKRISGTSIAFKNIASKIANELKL
Ephrin type-A receptor 5, sequence (P54756 whole entry): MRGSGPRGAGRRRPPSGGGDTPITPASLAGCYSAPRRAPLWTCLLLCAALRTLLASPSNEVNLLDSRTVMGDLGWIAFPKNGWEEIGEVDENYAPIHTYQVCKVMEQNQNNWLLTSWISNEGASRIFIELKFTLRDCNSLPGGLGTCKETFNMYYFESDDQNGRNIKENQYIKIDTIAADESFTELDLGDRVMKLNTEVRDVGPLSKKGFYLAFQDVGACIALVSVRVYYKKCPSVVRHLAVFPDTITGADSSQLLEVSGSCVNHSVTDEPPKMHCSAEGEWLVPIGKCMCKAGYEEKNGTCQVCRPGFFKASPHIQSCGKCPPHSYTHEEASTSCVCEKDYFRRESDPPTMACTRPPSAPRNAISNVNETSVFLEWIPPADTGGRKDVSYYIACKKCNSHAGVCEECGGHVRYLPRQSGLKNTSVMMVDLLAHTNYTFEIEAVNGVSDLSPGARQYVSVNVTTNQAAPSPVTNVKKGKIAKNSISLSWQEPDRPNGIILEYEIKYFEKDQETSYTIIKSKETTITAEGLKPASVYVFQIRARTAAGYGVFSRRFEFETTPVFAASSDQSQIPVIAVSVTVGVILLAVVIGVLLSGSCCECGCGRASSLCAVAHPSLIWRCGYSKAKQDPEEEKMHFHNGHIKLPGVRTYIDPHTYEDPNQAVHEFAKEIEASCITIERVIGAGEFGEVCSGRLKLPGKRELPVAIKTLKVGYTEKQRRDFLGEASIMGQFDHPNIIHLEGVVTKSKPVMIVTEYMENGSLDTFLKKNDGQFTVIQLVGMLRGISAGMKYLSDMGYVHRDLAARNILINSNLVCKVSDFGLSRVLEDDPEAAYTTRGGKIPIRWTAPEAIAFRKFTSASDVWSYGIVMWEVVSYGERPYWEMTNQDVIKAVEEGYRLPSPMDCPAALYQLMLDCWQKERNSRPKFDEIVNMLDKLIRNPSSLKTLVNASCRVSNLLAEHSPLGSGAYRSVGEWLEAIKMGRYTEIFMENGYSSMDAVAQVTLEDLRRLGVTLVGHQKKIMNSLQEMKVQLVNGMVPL
Casein kinase I isoform alpha, sequence (P48729 whole entry, canonical isoform): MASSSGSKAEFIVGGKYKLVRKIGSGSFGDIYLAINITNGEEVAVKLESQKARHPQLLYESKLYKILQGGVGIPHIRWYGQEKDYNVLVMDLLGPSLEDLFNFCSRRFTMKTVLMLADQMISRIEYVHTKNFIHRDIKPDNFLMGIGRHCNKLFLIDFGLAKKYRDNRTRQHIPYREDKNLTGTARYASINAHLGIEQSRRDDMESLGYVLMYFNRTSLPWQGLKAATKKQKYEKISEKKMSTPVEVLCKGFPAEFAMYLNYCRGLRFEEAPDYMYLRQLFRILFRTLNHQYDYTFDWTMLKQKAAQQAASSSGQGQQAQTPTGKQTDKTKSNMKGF
Tyrosine-protein kinase receptor TYRO3, sequence (Q06418 whole entry): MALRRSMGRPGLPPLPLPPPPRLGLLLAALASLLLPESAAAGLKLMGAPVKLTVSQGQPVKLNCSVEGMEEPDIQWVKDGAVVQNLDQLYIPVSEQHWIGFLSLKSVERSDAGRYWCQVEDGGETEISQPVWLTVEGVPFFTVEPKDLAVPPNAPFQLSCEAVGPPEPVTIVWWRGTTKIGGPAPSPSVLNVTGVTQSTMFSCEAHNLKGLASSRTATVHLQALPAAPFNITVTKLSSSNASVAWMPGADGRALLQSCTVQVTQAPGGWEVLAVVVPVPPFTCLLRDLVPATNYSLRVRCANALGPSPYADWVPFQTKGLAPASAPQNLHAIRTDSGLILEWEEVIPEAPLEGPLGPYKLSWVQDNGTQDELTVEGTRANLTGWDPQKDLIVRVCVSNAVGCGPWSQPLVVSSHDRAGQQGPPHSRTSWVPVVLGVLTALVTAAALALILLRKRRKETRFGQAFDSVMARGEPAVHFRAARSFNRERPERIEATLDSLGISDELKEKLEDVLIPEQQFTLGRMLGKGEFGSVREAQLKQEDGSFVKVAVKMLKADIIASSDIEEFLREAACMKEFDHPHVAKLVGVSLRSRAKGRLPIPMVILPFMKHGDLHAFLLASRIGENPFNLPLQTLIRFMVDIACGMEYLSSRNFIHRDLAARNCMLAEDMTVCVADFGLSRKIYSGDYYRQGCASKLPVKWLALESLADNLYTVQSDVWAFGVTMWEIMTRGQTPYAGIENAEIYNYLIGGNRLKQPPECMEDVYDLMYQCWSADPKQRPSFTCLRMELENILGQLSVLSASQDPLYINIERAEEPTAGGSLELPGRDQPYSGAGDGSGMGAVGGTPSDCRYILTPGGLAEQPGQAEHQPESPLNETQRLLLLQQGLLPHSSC
Cyclin-dependent kinase 5/CDK5 activator 1, sequence (Q00535 whole entry, canonical isoform): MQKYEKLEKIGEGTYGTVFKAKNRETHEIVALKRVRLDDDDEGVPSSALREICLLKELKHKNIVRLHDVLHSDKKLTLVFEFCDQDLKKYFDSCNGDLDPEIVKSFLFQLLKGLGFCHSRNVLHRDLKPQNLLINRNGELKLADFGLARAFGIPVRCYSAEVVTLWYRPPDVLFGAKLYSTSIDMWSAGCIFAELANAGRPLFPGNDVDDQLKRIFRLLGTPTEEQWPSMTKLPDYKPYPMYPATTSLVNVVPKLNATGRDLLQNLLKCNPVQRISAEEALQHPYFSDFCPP
Cyclin-dependent kinase 5/CDK5 activator 1, sequence (Q15078 whole entry, further chain, canonical isoform): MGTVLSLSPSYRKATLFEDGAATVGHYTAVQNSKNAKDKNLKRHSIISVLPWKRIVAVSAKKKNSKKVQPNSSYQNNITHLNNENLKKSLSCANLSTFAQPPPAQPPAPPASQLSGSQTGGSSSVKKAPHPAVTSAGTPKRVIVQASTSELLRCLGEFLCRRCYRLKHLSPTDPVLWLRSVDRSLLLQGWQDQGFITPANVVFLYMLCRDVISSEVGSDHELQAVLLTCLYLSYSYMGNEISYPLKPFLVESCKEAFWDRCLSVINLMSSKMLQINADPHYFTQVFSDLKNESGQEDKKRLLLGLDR
Serine/threonine-protein kinase PLK3, sequence (Q9H4B4 whole entry): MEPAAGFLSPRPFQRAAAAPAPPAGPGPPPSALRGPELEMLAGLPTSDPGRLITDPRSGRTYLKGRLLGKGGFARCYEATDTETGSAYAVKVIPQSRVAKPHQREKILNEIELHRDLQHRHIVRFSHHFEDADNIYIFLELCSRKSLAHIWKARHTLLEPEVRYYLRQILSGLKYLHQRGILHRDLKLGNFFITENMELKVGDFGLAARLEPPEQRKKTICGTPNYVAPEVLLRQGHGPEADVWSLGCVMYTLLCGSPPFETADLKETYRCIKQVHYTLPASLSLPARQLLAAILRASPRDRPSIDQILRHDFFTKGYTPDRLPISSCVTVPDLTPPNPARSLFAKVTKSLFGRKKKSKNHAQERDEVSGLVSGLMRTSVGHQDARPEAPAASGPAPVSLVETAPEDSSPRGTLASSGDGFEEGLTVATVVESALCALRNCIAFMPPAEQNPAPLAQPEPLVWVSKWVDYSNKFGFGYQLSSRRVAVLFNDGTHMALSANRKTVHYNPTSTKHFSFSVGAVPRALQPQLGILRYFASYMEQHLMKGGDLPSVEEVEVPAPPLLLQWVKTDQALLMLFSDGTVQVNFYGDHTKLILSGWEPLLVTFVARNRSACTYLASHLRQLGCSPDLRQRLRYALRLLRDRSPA
Serine/threonine-protein kinase Sgk1, sequence (O00141 whole entry): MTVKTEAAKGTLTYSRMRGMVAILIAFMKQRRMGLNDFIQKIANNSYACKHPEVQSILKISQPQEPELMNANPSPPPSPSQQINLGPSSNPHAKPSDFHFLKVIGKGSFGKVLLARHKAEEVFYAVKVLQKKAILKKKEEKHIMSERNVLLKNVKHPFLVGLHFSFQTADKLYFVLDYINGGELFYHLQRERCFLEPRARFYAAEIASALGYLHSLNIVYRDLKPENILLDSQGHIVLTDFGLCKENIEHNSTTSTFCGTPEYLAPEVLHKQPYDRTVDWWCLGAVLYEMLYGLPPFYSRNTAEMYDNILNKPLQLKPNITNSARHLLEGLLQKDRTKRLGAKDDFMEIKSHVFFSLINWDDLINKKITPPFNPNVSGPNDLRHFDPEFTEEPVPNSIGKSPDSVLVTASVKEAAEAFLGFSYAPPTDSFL

Structure (SMILES)	inhibition [1]	IC50 [2]	IC50 [3]	IC50 (Ephrin type-A receptor 5)	IC50 [4]	IC50 [5]	IC50 [6]	IC50 [7]	AUC(0-inf) [8]	half-life [9]	Activity (Mus musculus [10])	Flu intensity [11]	Activity (Mus musculus [12])	Flu intensity (Mus musculus [13])	Activity [14]	Activity [15]	Activity [16]	Activity [17]	Activity [18]
FC(F)(F)c1ccc(CNc2ccc(Cc3c[nH]c4ncc(Cl)cc34)cn2)cn1 [PEXIDARTINIB]	Active																		
COc1ncc(F)cc1CNc1ccc(Cc2c[nH]c3ncc(C)cc23)c(F)n1 [PLX-5622]		> 1000 nM	> 1000 nM	> 1000 nM	> 1000 nM	> 1000 nM	> 1000 nM	> 1000 nM	2630 ng·h/mL	2.6 h	0 pg	0.273 a.u.	25	4.57 a.u.	1.607 RPKM	0.055 RPKM	0.239 RPKM	0 RPKM	0.155 RPKM
